# In the library only some 3.7% were active in any assay of this set; here they are far more common.
# WT yeast gro inh: growth inhibition of WT yeast, mitochondrial fusion screen. mitochondrial fusion phenotypic screen, WT strain. 2.1% of 190,000 active. AID 1362. inhibition, % at 10 µM; in the data active = inhibition above about 58%; tested in S. cerevisiae
# NCF1 inh: blocks human p47phox regulatory protein of NADPH oxidases; P14598; p47phox/p22phox peptide binding, fluorescence polarization, 2 h; inhibition, % at 24.7 µM; 0.53% of 220,000 active;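 also: 0% = p47phox with labelled peptide and 100% = labelled peptide alone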
# eIF4E-4G inh: blocks eIF4E binding to eIF4G; AID 782; TR-FRET eIF4E-eIF4GI(517-606) binding, 2 h; P63073+Q04637; 0.37% of 220,000 active; inhibition, % at 21.7 µM;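 also: 0% = full FRET control wells and 100% = background wells lacking eIF4GI fragment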
# EBV gp42 inh: inhibitors of Epstein-Barr virus glycoprotein 42. Q1HVG2. Fluorescence polarization binding assay, mP read-out. inhibition, % (tested at 21.74 µM). 0.42% of 220,000 active. AID 1085; in the data active = inhibition above about 50%
# Target sequence (Q1HVG2 whole entry, looked up): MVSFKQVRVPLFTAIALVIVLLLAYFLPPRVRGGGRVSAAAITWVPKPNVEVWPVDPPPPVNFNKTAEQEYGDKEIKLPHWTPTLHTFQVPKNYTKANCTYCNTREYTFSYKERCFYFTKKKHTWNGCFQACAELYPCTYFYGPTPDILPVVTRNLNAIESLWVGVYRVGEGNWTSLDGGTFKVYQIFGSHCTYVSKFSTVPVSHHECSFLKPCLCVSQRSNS
# 14-3-3 Bad inh: disrupts binding of bovine 14-3-3 zeta to phospho-Bad peptide | AID 781 | TR-FRET 14-3-3zeta/Dy647-pBad peptide displacement, 1 h | inhibition, % at 21.7 µM | 0.71% of 220,000 active;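 active = inhibition above about 70%, limit read from the data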;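 also: 0% = full 14-3-3 plus peptide FRET controls and 100% = background without 14-3-3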
# RBBP9 inh: inhibitors of human serine hydrolase RBBP9; O75884; recombinant RBBP9, FP-Rh probe fluorescence polarization; inhibition, % at 7.94 µM; 0.2% of 220,000 active;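 active = inhibition above the campaign mean of all tested compounds plus 3 SD, cut at about 14% in these data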;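 also: plate controls were DMSO wells with RBBP9 for no effect and wells lacking RBBP9 protein for full effect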
# Target sequence (O75884 whole entry, looked up): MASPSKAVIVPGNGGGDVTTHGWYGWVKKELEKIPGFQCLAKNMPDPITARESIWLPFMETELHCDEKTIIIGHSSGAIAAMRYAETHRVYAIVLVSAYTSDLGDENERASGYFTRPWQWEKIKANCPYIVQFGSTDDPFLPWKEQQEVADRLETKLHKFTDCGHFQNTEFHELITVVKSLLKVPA
#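 system = RBBP9 protein | input = RBBP9 at 2.5 µM in dispensed solution, before mixing | measured by = fluorescence polarization (mP), excitation 525 nm, emission 598 nm | incubation = enzyme-compound preincubation 30 min, then probe labeling 45 min, 25 °C | buffer or medium = Tris-NaCl-Pluronic buffer, pH 8.0 | compound = single dose 7.94 µM | also added = FP-Rh probe, 375 nM dispensing solution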
# * hit, by the source's call; . = no result given; [ ] = remark or other dose.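 The calls were made as follows, unless noted: active = inhibition above about 30% (limit read from the data); inactive = the rest.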
SMILES,WT yeast gro inh,NCF1 inh,eIF4E-4G inh,EBV gp42 inh,14-3-3 Bad inh,RBBP9 inh
CC(C)C1=Nc2cccc3cccc(c23)N1,-24.9,150.3*,2.8,-15.0,38.2,8.0
CCc1ccc(NC(=S)N(Cc2cccc(Br)c2)CC2CCC(C(=O)O)CC2)cc1 (configuration not stated),48.4,-5.4,-2.1,0.7,-0.7,-4.5
COc1ccc(N2CCN(C(C)C(=O)N3CCCC3)CC2)cc1 (configuration not stated),2.1,-0.5,10.5,-12.0,78.8*,-3.8
CC1CC(C)CN(C(=O)c2cc3cc(Br)cc(Br)c3o2)C1 (configuration not stated),78.3*,-9.5,0.9,-15.2,1.3,-4.4
CC(C)N(C(=O)CSc1nnnn1-c1ccc2c(c1)OCO2)C(C)C,-4.2,-10.2,0.4,1.3,-11.2,-1.5
COc1cc2c(C)nc(C)c(C#N)c2cc1OC,10.3,-4.5,14.8,-17.1,77.8*,-10.6
CCCOC(=O)C(=O)NNc1ccccc1,57.6,-1.8,-1.1,-6.3,-10.3,-3.7
Cc1cccc(CN2CCC(CNC(=O)CSc3cc(=O)n(C)c4cc(Cl)ccc34)CC2)c1,.,2.5,0.4,-0.5,4.9,-8.3
CCCCOc1c(Br)cc(/C=N/O)cc1OCC,69.0*,-9.4,2.5,4.6,6.7,-5.6
Cc1ccc(NC(=S)N/N=C/c2cccn2Cc2ccccc2F)cc1,.,0.3,0.9,-5.8,-7.2,-8.8
COc1ccc(CNCc2cn(-c3cccc(F)c3)nc2-c2ccc(C)o2)cc1,71.5*,-26.1,-3.6,-5.7,-0.7,-15.3
O=C(Nc1cccc(Cl)c1N1CCCC1)c1ccc([N+](=O)[O-])o1,16.2,0.4,-3.4,9.2,2.9,-2.7
COc1ccc(/C=N/N=C2/CC(C)(C)Cc3n[nH]c(=O)cc32)cc1,-12.1,-1.3,-0.4,70.4*,-6.0,-6.3
O=C(Nc1ccccc1OC(F)F)c1cc2c(s1)CCC2,6.4,-0.7,-2.6,-16.4,8.9,-8.2
C=C(C)CNC(=S)N/N=C1\CCCCc2ccccc21,64.9*,-3.5,-0.9,-14.6,-5.1,-8.3
O=C(Nc1ccc(N2CCOCC2)c(Cl)c1)c1cccc(F)c1,13.5,-19.1,3.6,-32.3,4.6,-6.2
Cc1cccc(C)c1N1CCN(S(=O)(=O)N(C)C)CC1,4.7,-5.6,-3.3,8.5,-4.9,-6.5
N#C/C(=C\C1=C(N2CCOCC2)C(=C\c2ccc(Cl)cc2)/CC1)C(=O)Nc1ccccc1F,-8.8,-254.1,6.7,124.5*,73.3*[fluorescence artefact?],-4.9
Cc1ccc(S(=O)(=O)NCc2ccco2)c(C)c1C,73.9*,-5.0,-6.8,5.7,-20.4,-5.8
Cc1ccc(OC2=NS(=O)(=O)c3ccccc32)cc1,-12.4,-18.9,6.2,-12.8,26.7,-5.6
Cn1c(=O)c(C(=O)Nc2ccccc2S(N)(=O)=O)c(O)c2ccccc21,.,-0.1,-0.6,-9.9,-1.9,-2.2
CC1CCCN(C(=O)C2CCN(CCCc3ccccc3)CC2)C1 (configuration not stated),-5.7,0.1,0.2,-3.7,19.9,-9.3
O=C(CCc1ccc(Oc2cc([N+](=O)[O-])cc([N+](=O)[O-])c2)cc1)NC1CCCC1,2.5,-15.6,5.8,3.1,-11.7,-10.9
Cc1c(/C(O)=C2\C(=O)C(=O)N(CCN(C)C)C2c2ccccc2)cnn1-c1ccccc1 (configuration not stated),.,-9.2,0.8,-12.6,-3.7,-0.1
CCOc1ccc(N2CC(C(=O)Nc3cccc(S(=O)(=O)NC4=NCCC4)c3)CC2=O)cc1 (configuration not stated),.,-9.5,97.2*,-1.4,-5.2,9.4
SMILES,WT yeast gro inh,NCF1 inh,eIF4E-4G inh,EBV gp42 inh,14-3-3 Bad inh,RBBP9 inh
CC(=O)Oc1ccc(-c2cccc(C(=O)Oc3ccccc3)c2)cc1,73.7*,-2.3,10.6,-15.9,-2.2,-2.1
C#CCOCCOCCOCCNc1nc(N2CCN(C(=O)[C@H]([C@@H](C)CC)n3cc([C@@H](N)CC(C)C)nn3)CC2)nc(N2CCN(C(=O)[C@H](Cc3cc4ccccc4[nH]3)n3cc([C@@H](N)Cc4ccc(O)cc4)nn3)CC2)n1,0.4,53.1*,-0.1,-3.8,13.1,-1.0
COc1ccc2c(c1)C(=NNC(=O)c1ccccn1)c1cc(OC)ccc1-2,-5.9,48.9*,-0.5,-4.7,51.4,-4.5
CCOC(=O)C1=C(N)N(c2cc(S(=O)(=O)N3CCOCC3)ccc2Cl)C(=O)C1,-0.8,-6.4,-0.4,3.8,-18.4,-10.1
Cn1c(N)c(C(=O)COC(=O)c2ccc(Cl)c(S(=O)(=O)N3CCCC3)c2)c(=O)n(C)c1=O,.,-2.2,-0.3,-13.9,0.8,0.8
CC1(C2CC2)NC(=O)NC1=O (configuration not stated),-8.0,-3.1,90.0*[fluorescence artefact?],-6.0,3.1,-8.3

# Screens: PubChem, several laboratories
